Screening data deposited in PubChem by several laboratories.
In the library only some 1.6% were active in any assay of this set; here they are far more common.
SR-BI DiI-HDL act: activators of SR-BI mediated DiI-HDL uptake, primary screen, ldlA[mSR-BI] CHO cells, DiI fluorescence; 3 h; 100 = double the neutral-control signal; activation, % at 12.5 µM; 0.096% of 320,000 active; AID 504775, 2011;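 active = mean replicate activation of at least 60% and every replicate at or above 60%; inconclusive = mean or all-replicate condition met, but not both; inactive = mean below 60% and not all replicates reaching 60%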;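 note: 0% = median plate neutral-control signal and 100% = twice that signal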
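material = CHO ldlA[mSR-BI] cells | medium = Ham's F12 with 0.5% BSA, HEPES 25 mM, pH 7.4 | reagent = fluorescent DiI-HDL, 10 µg/mL final | compound dosing = single-point compound dose | incubation = 3 h, 37 °C | measured by = bottom-read fluorescence, 550/595 nm | measure = HDL uptake via cellular fluorescence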
A1 inh: caspase 3/7 activation in MEF A1-2A-BIM cells, primary screen, A1 inhibitor project, cell-based, luminescence, HTS; Caspase-Glo 3/7 luminescence, 3 h; percent of clofoctol response, vehicle zero; caspase activation, % (test concentration not listed); 0.066% of 330,000 active; AID 2462, 2010;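 active = over half of replicate activation scores above 10%, or exactly half above 10 with the replicate mean above 10; inconclusive = replicate mean below 10 yet half the replicates above 10; inactive = over half of replicates below 10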
SR-BI DiI inh: inhibitors of SR-BI mediated HDL lipid uptake, primary screen, ldlA[mSR-BI] cells, fluorescence, single point; Scavenger receptor class B member 1 (Mus musculus), Q61009; ldlA[mSR-BI] CHO cells, DiI-HDL uptake fluorescence, 3 h; inhibition, % at 12.5 µM; 0.96% of 320,000 active;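 active = mean replicate inhibition of at least 70% and a set share of replicates each scoring 70 or more; inconclusive = meets just one of the two criteria; inactive = fails both criteria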;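 note: 0% = median of neutral control wells and 100% = median of positive control wells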
Target sequence (Q61009 whole entry, looked up): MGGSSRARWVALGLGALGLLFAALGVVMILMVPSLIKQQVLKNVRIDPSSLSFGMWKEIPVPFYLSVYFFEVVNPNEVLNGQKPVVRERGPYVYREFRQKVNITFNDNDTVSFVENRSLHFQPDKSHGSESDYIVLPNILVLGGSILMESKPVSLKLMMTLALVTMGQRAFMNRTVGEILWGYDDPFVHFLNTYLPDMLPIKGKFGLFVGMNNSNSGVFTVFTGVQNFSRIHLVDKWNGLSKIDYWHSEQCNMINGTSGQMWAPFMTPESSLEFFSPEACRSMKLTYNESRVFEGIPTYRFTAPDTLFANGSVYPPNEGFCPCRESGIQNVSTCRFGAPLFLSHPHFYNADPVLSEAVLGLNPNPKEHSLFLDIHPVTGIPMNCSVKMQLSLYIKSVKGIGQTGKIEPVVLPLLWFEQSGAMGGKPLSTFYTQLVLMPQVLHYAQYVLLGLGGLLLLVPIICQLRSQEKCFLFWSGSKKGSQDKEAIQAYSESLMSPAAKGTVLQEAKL
TAG inh: inhibitors of triacylglycerol accumulation, primary screen, cell-based, uHTS, fluorescence, H9c2; inhibition, % at 12.5 µM; 0.66% of 230,000 active; H9c2 cells, Nile Red lipid (TAG) fluorescence; cells loaded with 200 µM oleic acid; AID 651582, 2012;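 active = pattern-corrected inhibition of lipid staining of at least 50% with the nuclear-stain viability signal not falling by more than 50%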;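 note: 0% = DMSO wells and 100% = triacsin C control wells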
Vif imaging: HIV Vif self-association inhibitors, primary screen, imaging, HEK293T, single point; HEK293T cells, Vif self-association by quenched fluorescence, 24 h; inhibition, % at 7.49 µM; 0.35% of 340,000 active; AID 602346, 2012; in the data active = inhibition above about 50%, passing the limit was not always enough; inconclusive = no clear call, values can overlap the other calls; inactive = below about 31%
* = called active by the depositor; u = inconclusive; x = no result shown.

SMILES	SR-BI DiI-HDL act	A1 inh	SR-BI DiI inh	TAG inh	Vif imaging
Cc1cc(NC(=O)c2ccccc2)n(-c2nc3ccccc3[nH]2)n1	-64	-1	64	34	16
COc1ccc2nc(NC(=O)c3cccc(-c4cc5ccccc5oc4=O)c3)sc2c1	-77	0	77*	x	4
Cc1c(Nc2cc(Cl)c3nonc3c2[N+](=O)[O-])c(=O)n(-c2ccccc2)n1C	5	x	-5	102*	-9
COc1ccc(O)c(/C=N/NC(=O)c2cccc(N3CCCC3=O)c2)c1	-89	-1	89*	x	21
CC1CCN(c2ccc(NC(=O)c3ccc([N+](=O)[O-])o3)cc2)CC1	-87	-5	87*	84	-3
O=C(NC(C(=O)N/N=C/c1cccnc1)c1n[nH]c(=O)c2ccccc12)c1ccccc1 (configuration not stated)	x	1	x	-2	12
C[C@@H]1CN([C@H](C)CO)C(=O)Cc2cc(NC(=O)Nc3ccccc3)ccc2O[C@@H]1CN(C)C(=O)Nc1ccc2c(c1)OCO2	3	0	-3	-8	4
O=C(NNC(=S)NC(=O)c1ccco1)c1ccc(NC(=O)c2ccccc2)cc1	-41	0	41	x	1
CC(C)CC(=O)NCC(C)NC(=O)CC(C)C (configuration not stated)	73*	0	-73	-11	6
O=C(Nc1ccc(NC(=O)c2ccc(Cl)cc2Cl)cc1)c1cccs1	-21	1	21	x	17
CN(C(=O)c1ccc(NC(=O)Cc2ccc(NC(=O)C3CCCN(C(=O)CCc4ccccc4)C3)cc2)cc1)C1CC1 (configuration not stated)	-53	0	53	-14	-24
O=C(NNC(=O)c1ccc[nH]1)Nc1cc(Cl)cc(Cl)c1	x	1	x	5	55*
CCN(CC)C(=O)C1CCCN(c2ccc([N+](=O)[O-])cc2/C=N/NC(=O)c2cccc([N+](=O)[O-])c2)C1 (configuration not stated)	-90	0	90*	12	-2
O=C(CCn1c(=S)[nH]c2ccccc2c1=O)Nc1cccc(Cl)c1	-17	0	17	x	-7
Cc1cc(S(=O)(=O)NCCCN2CCOCC2)c(Cl)cc1Cl	x	0	x	x	1
CCOc1ccc(CC(=O)Nc2sc(Cc3ccccc3)c(C)c2C(N)=O)cc1OCC	-17	-2	17	x	58*
Cc1cc(C)c(S(=O)(=O)N2CCCC2)c(C)c1	6	1	-6	x	-1
O=C(Nc1cccc(Cl)c1)c1ccc(NCCCN2CCOCC2)c([N+](=O)[O-])c1	-71	0	71*	x	9
NC(=S)N/N=C1\CCOc2ccc(Cl)cc21	-73	1	73*	-2	-2
COc1ccc(CCNC(=S)N2CCC(C(=O)c3ccc(F)cc3)CC2)cc1OC	-80	0	80*	10	-26
CCOC(=O)NN=C1c2ccccc2-c2ccccc21	-14	0	14	0	-2
COc1ccc(NC(=O)C2CC(c3c(F)cccc3Cl)=NO2)cc1OC (configuration not stated)	-22	0	22	-11	-5
O=[N+]([O-])c1cccc(-c2nc(-c3ccccc3)c(-c3cccs3)[nH]2)c1	x	0	x	x	-9
C=CCOC(=O)C(C#N)c1nc2ccccc2nc1N1CCN(Cc2ccccc2)CC1 (configuration not stated)	-84	-1	84*	4	-7
c1ccc2oc(C3=NNC(=NC4CC4)SC3)cc2c1	-82	0	82*	-17	0
SMILES	SR-BI DiI-HDL act	A1 inh	SR-BI DiI inh	TAG inh	Vif imaging
COc1ccc(OC)c2c1sc(=NC(=O)c1cccc(N3C(=O)CCC3=O)c1)n2C	-77	-1	77*	12	2
COc1ccc(C(=O)NCCOc2ccccc2Cl)c(OC)c1OC	-26	0	26	x	13
COc1ccc(Nc2cc(C(=O)NC3CCCC3)c3ccccc3n2)c(OC)c1	-88	2	88*	x	-4
Cn1c(-c2ccccc2)cc2c3no[n+]([O-])c3ccc21	-55	1	55	-29	61*
C[C@@H]1CN([C@H](C)CO)C(=O)CCCn2nncc2CO[C@@H]1CN(C)C(=O)Nc1ccc2c(c1)OCO2	x	x	x	13	x
O=C(CCC(=O)NCCCc1ccccc1)NCCCc1ccccc1	62*	0	-62	x	-8
CCn1c(=O)[nH]c2cc(C(=O)Nc3cc(C)cc(C)c3)ccc2c1=O	-72	1	72*	1	-4
Cc1nc(N2CCCCC2)sc1C(=O)c1ccc(SCCO)c([N+](=O)[O-])c1	-78	0	78*	9	-4
CCN(CC)c1ccc(-c2nn3c(-c4n[nH]c5c4CCC5)nnc3s2)cc1	-10	1	10	57*	18
CCOc1ccccc1NC(=O)c1cc(-c2ccccn2)nc2ccccc12	-75	0	75*	16	-1
NS(=O)(=O)c1ccc(N2CCN(C(=O)c3ccco3)CC2)nc1	-2	0	2	-16	-1
Cc1ccc(Cl)cc1N1CCN(C(=O)CCS(=O)(=O)c2ccc3c(c2)NC(=O)CO3)CC1	-11	0	11	x	-5
O=c1[nH]c(CSc2ncnc3sc(-c4ccccc4)cc23)nc2ccccc12	-12	0	12	8	-1
Cc1ccc2cccc(Oc3ncnc4sc(C)c(C)c34)c2n1	-77	1	77*	x	-6
Cc1ccc(-c2nc3ncccc3o2)cc1NC(=O)c1ccccc1	-10	0	10	14	4
COc1ccc(COc2cc(-c3cccc(OC)c3)nc3ccc(NC(=O)c4ccc(Cl)cc4)cc23)cc1	-73	2	73*	39	1
O=C(NC(=S)Nc1nc2ccc(F)cc2s1)c1ccco1	-23	-4	23	2	-25
CCOc1cc(C=C(C#N)C#N)ccc1Oc1ccc([N+](=O)[O-])cn1	-12	-2	12	9	-2
COc1ccc(NC(=S)N2CCC(NC(=O)c3ccco3)CC2)cc1	-2	-1	2	x	-13
COc1cc(OC)c(-c2nc3ccccc3s2)cc1OC	-71	1	71*	28	-14
C[C@@]12C(=O)Nc3cc(F)c(F)cc3C(=O)N1[C@H]1c3cc(Cl)ccc3OC[C@@H]1[C@@H]2c1ccccc1	-5	0	5	63*	6
C/C(=N/NC(=O)c1ccoc1C)c1ccc(N2CCOCC2)cc1	6	-1	-6	x	5
